The results in this text go back to ChEMBL document CHEMBL4706641, “Novel Carboline Fungal Histone Deacetylase (HDAC) Inhibitors for Combinational Treatment of Azole-Resistant Candidiasis” (J Med Chem, 2021).

For test [1], the system named is Candida albicans. The test can be described thus: Synergistic antifungal activity against Candida albicans 0304103 incubated for 48 hrs in presence of fluconazole by microdilution assay. It is filed as functional. The method in brief: (§1)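 Checkerboard broth microdilution per CLSI M27-A3 (modified), clinical Candida isolates. Exponential cells in RPMI 1640 (MOPS-buffered) at 10³ cells/mL; fluconazole 0.25–64 μg/mL crossed with test compound 2–64 μg/mL (final). 48 h at 35 °C; OD630 read with background subtracted. MIC80 = 80% growth inhibition; FICI ≤0.5 synergy, >4 antagonism.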
(In general: Dilution methods test growth across graded concentrations, often in twofold steps.)

Test [2] relates to Candida albicans. Briefly: microbe, parasite or virus in culture. In kind it is functional, 0304103. The settings on record: Candida albicans, 0304103; time 48 hrs; read-out: MIC80.
Test [3] has as its system Candida albicans. The test can be described thus: Synergistic antifungal activity against Candida albicans 0304103 assessed as potentiation of fluconazole antifungal activity by measuring FICI incubated for 48 hrs in presence of fluconazole by checkerboard microdilution assay. It is filed as functional. The method in brief:
as §1

Test [4] relates to Candida albicans. The test can be described thus: Synergistic antifungal activity against azole-resistant Candida albicans assessed as potentiation of ITC antifungal activity by measuring ITC incubated for 48 hrs in presence of fluconazole by checkerboard microdilution assay. It is filed as functional.
Another test deals with Cryptococcus neoformans. Briefly: Synergistic antifungal activity against Cryptococcus neoformans assessed as potentiation of VRC antifungal activity by measuring VRC incubated for 48 hrs in presence of fluconazole by checkerboard microdilution assay. It is filed as functional, organism-based.
The subject of test [5] is Candida albicans. Briefly: Synergistic antifungal activity against Candida albicans 9172 assessed as potentiation of fluconazole antifungal activity by measuring FICI incubated for 48 hrs in presence of fluconazole by checkerboard microdilution assay. In kind it is functional. The method in brief:
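Checkerboard broth microdilution per CLSI M27-A3 (modified), clinical Candida isolates. 48 h at 35 °C; OD630 read with background subtracted. MIC80 = 80% growth inhibition; FICI ≤0.5 synergy, >4 antagonism.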

The target in test [6] is T1, Protein deacetylase HDAC6 (Homo sapiens, UniProt Q9UBN7).
T1 sequence (Q9UBN7 whole entry): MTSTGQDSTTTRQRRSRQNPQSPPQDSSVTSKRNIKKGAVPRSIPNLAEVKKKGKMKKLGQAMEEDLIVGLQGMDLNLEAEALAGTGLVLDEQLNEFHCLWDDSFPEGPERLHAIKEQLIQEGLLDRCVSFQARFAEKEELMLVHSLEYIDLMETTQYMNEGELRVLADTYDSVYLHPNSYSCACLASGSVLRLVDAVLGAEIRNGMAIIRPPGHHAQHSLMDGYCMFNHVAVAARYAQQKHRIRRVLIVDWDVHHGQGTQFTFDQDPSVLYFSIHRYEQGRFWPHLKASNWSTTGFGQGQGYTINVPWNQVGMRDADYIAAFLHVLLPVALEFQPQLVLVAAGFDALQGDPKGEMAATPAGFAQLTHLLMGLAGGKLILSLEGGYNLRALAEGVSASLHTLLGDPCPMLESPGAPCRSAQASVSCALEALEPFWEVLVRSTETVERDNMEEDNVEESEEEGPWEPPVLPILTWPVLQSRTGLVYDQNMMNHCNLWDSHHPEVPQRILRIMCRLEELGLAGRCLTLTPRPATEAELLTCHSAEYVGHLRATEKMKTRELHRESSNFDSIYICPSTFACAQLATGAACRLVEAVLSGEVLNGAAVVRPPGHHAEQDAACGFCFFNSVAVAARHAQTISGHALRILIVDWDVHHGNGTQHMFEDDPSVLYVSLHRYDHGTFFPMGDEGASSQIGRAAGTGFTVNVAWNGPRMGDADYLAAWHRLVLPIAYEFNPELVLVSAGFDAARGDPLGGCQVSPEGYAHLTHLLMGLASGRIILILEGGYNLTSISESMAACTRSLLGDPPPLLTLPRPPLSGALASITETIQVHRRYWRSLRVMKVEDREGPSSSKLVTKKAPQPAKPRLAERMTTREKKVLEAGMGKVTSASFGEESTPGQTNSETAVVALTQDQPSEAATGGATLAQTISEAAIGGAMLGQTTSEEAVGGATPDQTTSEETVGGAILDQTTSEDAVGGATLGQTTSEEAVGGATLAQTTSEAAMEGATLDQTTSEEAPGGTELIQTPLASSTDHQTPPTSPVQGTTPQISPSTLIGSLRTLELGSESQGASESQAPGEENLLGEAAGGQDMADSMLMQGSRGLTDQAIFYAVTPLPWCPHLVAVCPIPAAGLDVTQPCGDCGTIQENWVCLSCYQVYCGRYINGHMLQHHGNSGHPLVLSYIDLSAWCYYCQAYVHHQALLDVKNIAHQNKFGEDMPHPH
The test can be described thus: Inhibition of human HDAC6 pre-incubated for 5 mins before substrate addition and measured after 30 mins by fluorescence based assay.

Test [7] relates to Candida albicans. Briefly: Down regulation of CDR2 mRNA expression in Candida albicans 0304103 at 32 ug/ml incubated for 24 hrs in presence of 32 ug/ml fluconazole by RT-PCR analysis. In kind it is functional. The settings on record: dose 32.0 µg/ml. In short, it runs like this: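 C. albicans 0304103 (initial 1 × 10⁶ cells/mL) treated with DMSO, fluconazole 32 μg/mL, compound 32 μg/mL, or both in YEPD medium, 35 °C for 24 h. Total RNA extracted, reverse transcribed, real-time PCR for 40 cycles; fold change by 2^−ΔΔCt with ACT1 as internal control.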

The subject of test [8] is Candida albicans. The test can be described thus: Induction of morphological changes in Candida albicans assessed as reduction in morphological conversion from yeast to hypha forms at 32 ug/ml incubated for 3 hrs in presence of 32 ug/ml fluconazole by inverse fluorescence microscopy. In kind it is functional, organism-based. The settings on record: dose 32.0 µg/ml. In short, it runs like this:
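Exponential C. albicans at 2 × 10⁶ cells/mL in Spider medium (hypha-inducing), drugs alone or combined, DMSO control; 3 h at 37 °C, then observed and photographed by inverted fluorescence microscopy. Three independent experiments.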

In test [9] the test system is Candida albicans. Briefly: Inhibition of biofilm formation in Candida albicans 0304103 at 0.12 to 64 ug/ml incubated for 24 hrs by XTT reduction assay. The settings on record: dose 0.12-64 µg/ml. It is filed as functional, organism-based. In short, it runs like this:
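C. albicans 0304103 at 1.0 × 10⁶ CFU/mL in RPMI 1640 allowed to adhere 90 min at 37 °C, washed with PBS, then fresh medium with fluconazole 2–32 μg/mL and/or compound 0.12–64 μg/mL added; 24 h at 37 °C. Biofilm metabolic activity by XTT reduction, OD490. Three independent experiments.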

For test [10], the system named is Candida albicans. Briefly: Inhibition of pre-formed biofilms in Candida albicans 0304103 at 64 ug/ml incubated for 24 hrs in presence of fluconazole by XTT reduction assay. It is filed as functional. The settings on record: dose 64.0 µg/ml. The method in brief:
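Mature biofilms grown 24 h at 37 °C from C. albicans 0304103 (1.0 × 10⁶ CFU/mL in RPMI 1640), then treated with drugs alone or combined as in the formation assay; viability by XTT reduction at OD490. Three independent experiments; t-test versus control.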

SMILES strings stand for the structures. Values after ≈ are worked out from the molar mass of the structure shown. Active and inactive are the calls of the source. The rule behind the calls is not given here.

A word on the IC50: it is the concentration that gives 50% inhibition. A low value points to greater potency in that assay.

Turning to `O=C(Cc1ccc(OCCCn2c3c(c4cccc(Cl)c42)CCNC3)cc1)NO`, the MIC80 in the test on Candida albicans [1] was determined as 2 µg/mL; in the test on Candida albicans [2] it was 0.25 µg/mL (≈ 0.604 µM). Moreover, the “fractional inhibitory concentration index (FICI)” value was 0.035 with Candida albicans [3], 0.035 with Candida albicans [4] and 0.039 with Candida albicans [5]. Moreover, the outcome in the test on Cryptococcus neoformans was inactive. Further, in test [6], half-maximal inhibition (IC50) was put at 459 nM. Further, the result in the test on Candida albicans [7] and in the test with Candida albicans [8] was Active. The inhibition result in the test on Candida albicans [9] is “inactive”. In addition, the inhibition result with Candida albicans [10] is “Active”.
